Results: PMC11102597 (Molecular cell, 2023)
Like-named read-outs stand apart in the source and are kept apart here.

Assays:
[1] = biological target: T1, PaMx33-Acb2 (Pseudomonas phage PaMx33, UniProt A0A1C8HPQ3); assay: biochemical; type: binding; settings: for binding to Acb2 (ITC): WT PaMx33-Acb2
[2] = biological target: T2, Acb2 protein (PaMx33-Acb2) (Pseudomonas phage PaMx33, UniProt A0A1C8HPQ3); assay: Native gel; type: binding, P. aeruginosa phage PaMx33; settings: WT PaMx33-Acb2 14.3 μM
[3] = biological target: T2, Acb2 protein (PaMx33-Acb2); settings: Figure S1A–B; cited from earlier work
[4] = biological target: JBD67-Acb2 (Pseudomonas phage JBD67, UniProt P0DX89); assay: ITC binding to JBD67-Acb2; parameters: species or system P. aeruginosa phage JBD67
[5] = biological target: T3, CHI14-Acb2 (Serratia phage CHI14, UniProt A0A1Z1LXK7); assay: Native gel shift assay with CHI14-Acb2; type: binding
T3 sequence (A0A1Z1LXK7 1-96): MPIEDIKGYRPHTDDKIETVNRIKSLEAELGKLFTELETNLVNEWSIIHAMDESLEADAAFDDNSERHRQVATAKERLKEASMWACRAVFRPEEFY
Procedure, shortened: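 Recombinant Acb2, expressed in E. coli BL21 (DE3) with 12 h induction at 18°C, was purified as a His6-SUMO fusion on Ni-NTA, cut with Ulp1, then gel-filtered in 10 mM Tris-HCl pH 8.0, 500 mM NaCl, 5 mM DTT. Protein (14.3 μM) was preincubated 10 min at 18°C with cyclic dinucleotides (1.8, 3.6, 7.2 μM). Samples were run on 5% native polyacrylamide gels and stained with Coomassie blue.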

[6] = biological target: T3, CHI14-Acb2; assay: ITC binding to CHI14-Acb2
[7] = biological target: T4, Y11A Acb2 mutant (Pseudomonas phage PaMx33, UniProt A0A1C8HPQ3, Y11A); settings: method not stated here; cited from earlier work
[8] = biological target: T5, K26A Acb2 mutant (Pseudomonas phage PaMx33, UniProt A0A1C8HPQ3, K26A); settings: method not stated here; cited from earlier work
[9] = biological target: T1, PaMx33-Acb2; settings: WT Acb2; cited from earlier work
[10] = biological target: T4-Acb2 (Enterobacteria phage T4, UniProt P13314); assay: ITC binding to T4-Acb2; parameters: species or system Escherichia phage T4
[11] = biological target: T4, Y11A Acb2 mutant; assay: Native gel shift assay with Acb2 Y11A mutant; type: binding, P. aeruginosa phage PaMx33
[12] = biological target: NucC (Pseudomonas aeruginosa, UniProt P0DTF8); assay: In vitro NucC activity assay; type: biochemical, P. aeruginosa strain ATCC 27853 (Pa278); settings: cA3 5 nM
[13] = biological target: T6, D61R mutant of T4-Acb2 (Enterobacteria phage T4, UniProt P13314, D61R); assay: ITC binding to T4-Acb2 D61R mutant; parameters: species or system Escherichia phage T4
T6 sequence (P13314 1-88 D61R): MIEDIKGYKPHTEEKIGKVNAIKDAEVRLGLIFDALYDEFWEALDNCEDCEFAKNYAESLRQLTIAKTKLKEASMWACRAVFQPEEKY

[14] = biological target: T5, K26A Acb2 mutant; assay: Native gel shift assay with Acb2 K26A mutant; type: binding, P. aeruginosa phage PaMx33
[15] = biological target: T1, PaMx33-Acb2; assay: HPLC analysis of cA3 binding and release by Acb2; parameters: species or system P. aeruginosa phage PaMx33
[16] = biological target: T7, Acb2 T74A mutant (Pseudomonas phage PaMx33, UniProt A0A1C8HPQ3, T74A); assay: ITC binding to PaMx33-Acb2 T74A mutant; parameters: species or system P. aeruginosa phage PaMx33
T7 sequence (A0A1C8HPQ3 1-93 T74A): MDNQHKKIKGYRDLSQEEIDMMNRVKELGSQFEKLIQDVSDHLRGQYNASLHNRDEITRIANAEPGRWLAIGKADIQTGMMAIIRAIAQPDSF

[17] = biological target: T8, Acb2 R67A mutant (Pseudomonas phage PaMx33, UniProt A0A1C8HPQ3, R67A); assay: ITC binding to PaMx33-Acb2 R67A mutant; parameters: species or system P. aeruginosa phage PaMx33; settings: in vitro
T8 sequence (A0A1C8HPQ3 1-93 R67A): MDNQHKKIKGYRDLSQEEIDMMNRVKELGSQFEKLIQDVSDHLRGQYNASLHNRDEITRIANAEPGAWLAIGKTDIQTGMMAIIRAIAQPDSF

[18] = biological target: the molecule itself; assay: crystal structure
[19] = biological target: T9, NucC (Pseudomonas aeruginosa, UniProt P0DTF8); assay: In vitro NucC activity assay; type: biochemical, P. aeruginosa strain ATCC 27853 (Pa278); settings: NucC 10 nM, cA3 5 nM, Acb2 50 nM
T9 sequence (P0DTF8 whole entry, looked up): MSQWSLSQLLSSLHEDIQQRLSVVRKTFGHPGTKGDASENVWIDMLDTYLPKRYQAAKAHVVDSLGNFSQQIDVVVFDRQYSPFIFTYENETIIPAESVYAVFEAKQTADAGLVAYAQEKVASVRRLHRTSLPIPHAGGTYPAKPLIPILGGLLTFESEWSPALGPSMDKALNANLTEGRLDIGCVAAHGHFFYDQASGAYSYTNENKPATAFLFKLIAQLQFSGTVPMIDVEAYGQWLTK

T4 sequence (A0A1C8HPQ3 whole entry Y11A): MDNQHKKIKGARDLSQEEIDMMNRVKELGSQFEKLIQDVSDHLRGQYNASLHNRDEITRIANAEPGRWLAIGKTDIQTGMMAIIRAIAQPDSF
T5 sequence (A0A1C8HPQ3 whole entry K26A): as the sequence (A0A1C8HPQ3 whole entry Y11A) above, with A11Y, K26A counted along it
JBD67-Acb2, sequence (P0DX89 whole entry): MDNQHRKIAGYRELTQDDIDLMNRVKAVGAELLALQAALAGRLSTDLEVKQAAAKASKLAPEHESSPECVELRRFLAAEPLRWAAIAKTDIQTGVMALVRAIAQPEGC
T4-Acb2, sequence (P13314 whole entry): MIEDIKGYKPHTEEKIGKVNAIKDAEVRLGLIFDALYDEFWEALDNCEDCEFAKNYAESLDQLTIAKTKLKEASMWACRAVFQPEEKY

Nc1nc2c(ncn2[C@@H]2O[C@@H]3COP(=O)(O)O[C@@H]4[C@H](O)[C@@H](COP(=O)(O)O[C@H]3[C@H]2O)O[C@H]4n2cnc3c(N)ncnc32)c(=O)[nH]1 [3’,2’-cGAMP]
Kd [1]: ~298 nM
shift of the Acb2 protein / binding (native gel) [2]: significant shift

Nc1ncnc2c1ncn2[C@@H]1O[C@@H]2COP(=O)(O)O[C@H]3[C@@H](O)[C@H](n4cnc5c(N)ncnc54)O[C@@H]3COP(=O)(O)O[C@H]2[C@H]1O [3’,3’-cAA, c-di-AMP]
binding to Acb2 (previous work) [3]: binds

Nc1nc2c(ncn2[C@@H]2O[C@@H]3COP(=O)(O)O[C@H]4[C@@H](O)[C@H](n5cnc6c(N)ncnc65)O[C@@H]4COP(=O)(O)O[C@H]3[C@H]2O)c(=O)[nH]1 [3’,3’-cGAMP]
binding to Acb2 (previous work) [3]: binds
Kd [4]: ~99 nM
shift of the CHI14-Acb2 protein (native gel) [5]: almost no shift
Kd [6]: ~62.4 nM
binding to Y11A Acb2 mutant [7]: lose their binding
binding to K26A Acb2 mutant [8]: lose their binding
Kd [9]: ~87 nM
Kd [10]: ~84.4 nM

Nc1nc2c(ncn2[C@@H]2O[C@@H]3COP(=O)(O)O[C@H]4[C@@H](O)[C@H](n5ccc(=O)[nH]c5=O)O[C@@H]4COP(=O)(O)O[C@H]3[C@H]2O)c(=O)[nH]1 [3’,3’-cUG, 3’,3’-c-UMP-GMP]
binding to Acb2 (previous work) [3]: binds

O=c1ccn([C@@H]2O[C@@H]3COP(=O)(O)O[C@H]4[C@@H](O)[C@H](n5ccc(=O)[nH]c5=O)O[C@@H]4COP(=O)(O)O[C@H]3[C@H]2O)c(=O)[nH]1 [3’,3’-cUU, 3’,3’-c-di-UMP]
binding to Acb2 (previous work) [3]: binds

Nc1ncnc2c1ncn2[C@@H]1O[C@@H]2COP(=O)(O)O[C@H]3[C@@H](O)[C@H](n4cnc5c(N)ncnc54)O[C@@H]3COP(=O)(O)O[C@H]3[C@@H](O)[C@H](n4cnc5c(N)ncnc54)O[C@@H]3COP(=O)(O)O[C@H]2[C@H]1O [cA3, 3’3’3’-cyclic AMP-AMP-AMP]
binding / shift (native gel) [11]: significant shift
DNA cleavage activity of NucC ([12]; NucC 10 nM): activates
NucC activity with cA3 released after proteolysis of WT Acb2 ([12]; Acb2 50 nM, proteinase K 1 μM): again activated
Kd [4]: ~3.5 nM
binding (ITC) [13]: unable to bind
binding / shift (native gel) [14]: significant shift
binding (ITC) ([6]; CHI14-Acb2): does not bind
remaining cA3 after incubation with Acb2 (HPLC) ([15]; 40 μM Acb2, 4 μM cA3): depletes any detectable molecules
cA3 after proteolysis of Acb2 (HPLC) ([15]; proteinase K treatment): released back into the buffer unmodified
binding (ITC) ([10]; T4-Acb2): does not bind
Kd [1]: ~1.5 nM
Kd [16]: ~291 nM
shift of the Acb2 protein / binding (native gel) [2]: significant shift
binding (ITC) [17]: abolished

Nc1ncnc2c1ncn2[C@@H]1O[C@@H]2COP(=O)(O)O[C@H]3[C@@H](O)[C@H](n4cnc5c(N)ncnc54)O[C@@H]3COP(=O)(O)O[C@H]3[C@@H](O)[C@H](n4cnc5c(N)ncnc54)O[C@@H]3COP(=O)(O)O[C@H]3[C@@H](O)[C@H](n4cnc5c(N)ncnc54)O[C@@H]3COP(=O)(O)O[C@H]3[C@@H](O)[C@H](n4cnc5c(N)ncnc54)O[C@@H]3COP(=O)(O)O[C@H]3[C@@H](O)[C@H](n4cnc5c(N)ncnc54)O[C@@H]3COP(=O)(O)O[C@H]2[C@H]1O [cA6]
shift of the Acb2 protein / binding (native gel) [2]: does not shift

Nc1nc2c(ncn2[C@@H]2O[C@@H]3COP(=O)(O)O[C@H]4[C@@H](O)[C@H](n5cnc6c(N)ncnc65)O[C@@H]4COP(=O)(O)O[C@H]4[C@@H](O)[C@H](n5cnc6c(N)ncnc65)O[C@@H]4COP(=O)(O)O[C@H]3[C@H]2O)c(=O)[nH]1 [cAAG, 3’3’3’-cAAG]
Kd [1]: ~2.7 nM
shift of the Acb2 protein / binding (native gel) [2]: significant shift

Nc1ccn([C@@H]2O[C@@H]3COP(=O)(O)O[C@H]3[C@H]2O)c(=O)n1 [cCMP]
binding to Acb2 (ITC) [1]: does not bind
shift of the Acb2 protein / binding (native gel) [2]: does not bind

O=c1ccn([C@@H]2O[C@@H]3COP(=O)(O)O[C@H]3[C@H]2O)c(=O)[nH]1 [cUMP]
binding to Acb2 (ITC) [1]: does not bind
shift of the Acb2 protein / binding (native gel) [2]: does not bind

B1: Acb2 from P. aeruginosa phage PaMx33 (natural protein, Pseudomonas aeruginosa phage PaMx33, UniProt A0A1C8HPQ3 1-93, looked up)
chain: MDNQHKKIKGYRDLSQEEIDMMNRVKELGSQFEKLIQDVSDHLRGQYNASLHNRDEITRIANAEPGRWLAIGKTDIQTGMMAIIRAIAQPDSF
stoichiometry N [18]: 6

B2: WT Acb2: anti-CBASS protein Acb2 from P. aeruginosa phage PaMx33, cyclic oligonucleotide sponge (protein)
chain: MDNQHKKIKGYRDLSQEEIDMMNRVKELGSQFEKLIQDVSDHLRGQYNASLHNRDEITRIANAEPGRWLAIGKTDIQTGMMAIIRAIAQPDSF
modifications: left off: His6-SUMO, end not stated, cleaved
effect on cA3-activated NucC activity [19]: significantly decreased
